Test [1] has as its system Plasmodium falciparum. Kind of test: Antimalarial activity after 24 hrs against chloroquine-sensitive Plasmodium falciparum 3D7 by [3H]hypoxanthine uptake. Format: functional, organism-based. The gist of the method:
(§1)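 Human type B+ erythrocytes at 2% parasitemia and 4% hematocrit in RPMI-1640 (0.5% Albumax II, 16 µM hypoxanthine, HEPES, glucose); after 30 min at 37 °C, drug was added to final 1% parasitemia and 2% hematocrit. Test range 7.8–500 µM, with chloroquine at 3.9–500 nM and final DMSO under 2%. Incubation was 24 h, then [3H]-hypoxanthine for 18–24 h more; filters were counted. IC50 came from curve fitting, quadruplicates, 2–3 runs.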

In test [2] the test system is Plasmodium falciparum. The test is described as follows: Antimalarial activity against chloroquine-resistant Plasmodium falciparum FCR3 Gambia as 24 hrs [3H]hypoxanthine uptake. To be noted: FCR-3/Gambia. In kind it is functional, organism-based. The gist of the method:
as §1

Test [3] relates to Plasmodium falciparum. The test is described as follows: Antimalarial activity after 48 hrs against Plasmodium falciparum W2 by [3H]hypoxanthine uptake.
Test [4] relates to Plasmodium falciparum. Kind of test: Antimalarial activity after 48 hrs against Plasmodium falciparum D6 by [3H]hypoxanthine uptake.

In brackets after ≈: the same amount, converted by molar mass. Several values for one entry are separate records, joined by “and”; a condition that tells them apart may be missing. Identical values can stand only once.

As usually defined, the IC50 is the point on the concentration scale where inhibition reaches its midpoint. A high value points to weaker potency in that assay. On to `C=C(C)[C@@H]1CC[C@]2(C)CC[C@]3(C)[C@H](CC[C@@H]4[C@@]5(C)CC[C@H](OC(=O)COCCCCCCCCCCCCCCCCCCCCCCCC)C(C)(C)[C@@H]5CC[C@]43C)[C@@H]12`, for which the IC50 in the test with Plasmodium falciparum [1] was 135 µM; in the test on Plasmodium falciparum [2] it was 84 µM and 69000 µg/mL.
Consider `OC(c1cc(C(F)(F)F)nc2c(C(F)(F)F)cccc12)C1CCCCN1` (stereo not given) [MEFLOQUINE], for which the IC50 is 28.5 µg/mL (≈ 75.3 µM) with Plasmodium falciparum [3] and 2550 µg/mL (≈ 6740 µM) in the test on Plasmodium falciparum [4].
With `C=C(C)[C@@H]1CC[C@]2(C)CC[C@]3(C)[C@H](CC[C@@H]4[C@@]5(C)CC[C@H](OC(=O)CC(O)CCCCCCCCCCCCCCCCC)C(C)(C)[C@@H]5CC[C@]43C)[C@@H]12` (stereo not given in full), the values for the IC50 in the test with Plasmodium falciparum [1] and in the test on Plasmodium falciparum [2] were 282 µM and 269 µM, respectively.
`C=C[C@H]1CN2CC[C@H]1C[C@H]2[C@H](O)c1ccnc2ccc(OC)cc12` [QUININE]: the IC50 with Plasmodium falciparum [3] stood at 67 µg/mL (≈ 207 µM); in the test on Plasmodium falciparum [4], 25 µg/mL (≈ 77.1 µM).
Consider `C=C(C)[C@@H]1CC[C@]2(C)CC[C@]3(C)[C@H](CC[C@@H]4[C@@]5(C)CC[C@H](O)C(C)(C)[C@@H]5CC[C@]43C)[C@@H]12` [LUPEOL], for which the IC50 in the test with Plasmodium falciparum [1] is 106 µM and 45000 µg/mL; in the test on Plasmodium falciparum [2], 97 µM and 41000 µg/mL.

(Values after ChEMBL document CHEMBL1157223, “Lupeol long-chain fatty acid esters with antimalarial activity from Holarrhena floribunda” (J Nat Prod, 2006).)
